Values after ≈ are worked out from the molar mass of the structure shown.
Tests used:
[1] = Solubility in water by spectrophotometry; type: physicochemical
[2] = Antiproliferative activity against human LXFL 529L cells after 3 days by sulforhodamine B assay; type: functional, cell-based
Summary of the method: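 Cells kept at 37 °C in humidified 5% CO2 in RPMI 1640 with 10% heat-inactivated FBS, penicillin (100 units/mL) and streptomycin, and checked for mycoplasma. Seeded, grown 24 h, then exposed to drug for 3 days in serum-containing medium. Fixed with 50% TCA solution for 1 h at 4 °C, stained with 0.4% SRB, dye eluted in 10 mM Tris pH 10.5, read at 570 nm. Growth expressed as % T/C; IC50 derived.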

| SMILES | solubility [1] [µg/mL] | IC50 ([2]; Homo sapiens, LXFL 529L, 72 h) [µM] | IC50 ([2]; lxfl 529l) [µM] |
| --- | --- | --- | --- |
| CN(C)CCN(C)C(=O)c1ccc2c(c1)/C(=C1/Nc3ccccc3/C1=N\O)C(=O)N2 | 6400 (≈ 15800 µM) | 2.2 |  |
| COS(=O)(=O)[O-].C[N+](C)(C)CCNC(=O)c1ccc2c(c1)/C(=C1/Nc3ccccc3C1=O)C(=O)N2 | 53000 | 8.6 |  |
| COS(=O)(=O)[O-].C[N+]1(C)CCN(C(=O)c2ccc3c(c2)/C(=C2/Nc4ccccc4C2=O)C(=O)N3)CC1 | 60000 |  | 3.5 |
| CN1CCN(CCNC(=O)c2ccc3c(c2)/C(=C2/Nc4ccccc4C2=O)C(=O)N3)CC1.Cl | > 2000 |  | 6 |
| CN(C)CCN(C)C(=O)c1ccc2c(c1)/C(=C1/Nc3ccccc3/C1=N\OCCO[C@@H]1O[C@H](CO)[C@@H](O)[C@H](O)[C@H]1O)C(=O)N2 | > 380 | > 10 |  |
| CN(CC[N+](C)(C)C)C(=O)c1ccc2c(c1)/C(=C1/Nc3ccccc3C1=O)C(=O)N2.[I-] | 1600 | 5.7 |  |
| O=C1Nc2ccc(C(=O)N(CCO)CCO)cc2/C1=C1/Nc2ccccc2/C1=N\O | 523 (≈ 1280 µM) | 5.9 |  |
| O=C1Nc2ccc(C(=O)NC[C@H](O)[C@@H](O)[C@H](O)[C@H](O)CO)cc2/C1=C1/Nc2ccccc2C1=O | 21.6 (≈ 46 µM) | > 30 |  |
| O=C1Nc2ccc(C(=O)NCCO)cc2/C1=C1/Nc2ccccc2C1=O | 9.5 (≈ 27.2 µM) | 9.2 |  |
| CN(C)CCN(C)C(=O)c1ccc2c(c1)/C(=C1/Nc3ccccc3C1=O)C(=O)N2 | 35.4 (≈ 90.7 µM) | 5.4 |  |
| CN(C)c1ccc(NC(=O)c2ccc3c(c2)/C(=C2/Nc4ccccc4C2=O)C(=O)N3)cc1 | 580 (≈ 1370 µM) | 1.2 |  |
| CN1CCN(CCNC(=O)c2ccc3c(c2)/C(=C2/Nc4ccccc4C2=O)C(=O)N3)CC1 | 700 (≈ 1620 µM) | 7.8 |  |
| O=C1Nc2ccc(C(=O)Nc3cccnc3)cc2/C1=C1/Nc2ccccc2C1=O | 55.5 (≈ 145 µM) | > 10 |  |
| CN1CCN(C(=O)c2ccc3c(c2)/C(=C2/Nc4ccccc4C2=O)C(=O)N3)CC1 | 1000 (≈ 2570 µM) | 3.9 |  |
| O=C1Nc2ccc(C(=O)NCCO)cc2/C1=C1/Nc2ccccc2/C1=N\O | 179 (≈ 491 µM) | 4.5 |  |
| COc1ccc2c(c1)/C(=C1/Nc3ccccc3/C1=N\OCCO[C@@H]1O[C@H](CO)[C@@H](O)[C@H](O)[C@H]1O)C(=O)N2 | 42 (≈ 81.8 µM) | 0.5 |  |
| O=C1Nc2ccc(C(=O)O)cc2/C1=C1/Nc2ccccc2C1=O | 41 (≈ 134 µM) | 7 |  |
| C[N+]1(C)CCN(C(=O)c2ccc3c(c2)/C(=C2/Nc4ccccc4C2=O)C(=O)N3)CC1.[I-] | 2450 | 2.5 |  |
| O=C1Nc2ccc(C(=O)N(CCO)CCO)cc2/C1=C1/Nc2ccccc2/C1=N\OCC(O)CO (configuration not stated) | 21 (≈ 43.5 µM) | 43 |  |
| O=C1Nc2ccccc2/C1=C1/Nc2ccccc2C1=O [INDIRUBIN] |  | 10 |  |
| O=C1Nc2ccc(C(=O)N3CCNCC3)cc2/C1=C1/Nc2ccccc2C1=O | 4.2 (≈ 11.2 µM) | 3.2 |  |
| O=C1Nc2ccc(C(=O)N(CCO)CCO)cc2/C1=C1/Nc2ccccc2C1=O | 6.8 (≈ 17.3 µM) | 4.7 |  |
| CN(C)CCNC(=O)c1ccc2c(c1)/C(=C1/Nc3ccccc3C1=O)C(=O)N2 | 13 (≈ 34.5 µM) | 2.3 |  |
| CN1CCN(c2ccc(NC(=O)c3ccc4c(c3)/C(=C3/Nc5ccccc5/C3=N\O)C(=O)N4)cc2)CC1 | 1600 (≈ 3240 µM) | 4.2 |  |
